The results in this text go back to publication PMC5569645 (ACS Chemical Biology, 2017).

Entries after “also recorded” stand apart in the source; their conditions may differ.

The target of test [1] is T1, purified WT NOD2 (Homo sapiens, UniProt Q9HC29). Kind of test: SPR binding assay, surface-tethered ligands and purified WT NOD2. The method, boiled down:
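Amine-functionalized peptidoglycan derivatives coupled in separate lanes to carboxylic acid-terminated thioalkane self-assembled monolayers on gold. Purified Flag-tagged human WT NOD2 (insect-cell expressed, used within 3 days) flowed over at pH 6.5. Apparent dissociation constants taken from the adsorption isotherm, not a true KD.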

Test [2] addresses T1, purified WT NOD2. In words: Backscattering interferometry. The test is classed as binding. The method, boiled down:
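Purified Flag-tagged human WT NOD2 from baculovirus/insect cells, stored at 4 °C and used within 3 days, at a fixed 10 nM in PBS pH 6.5. Increasing ligand, incubated 40 min at RT in the dark, then read by BSI on a passivated microfluidic chip at 25 °C. Phase change plotted against concentration; purified NOD1 signal under identical conditions subtracted. Single-site fit; run in triplicate, Kd reported as a range.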

Test [3] deals with NOD2 in native membrane vesicles (Homo sapiens, UniProt Q9HC29). The format is binding. As to conditions: for relative binding strength / binding to NOD2 in the native-membrane environment (in words): BSI; for relative binding strength: NOD2 in native membrane vesicles; for binding to NOD2 in the native-membrane environment (in words): native-membrane vesicles; for BSI signal on titration after preincubation with excess ligand 2: competition binding, membrane vesicles preincubated with ligand 2 (10 μM). The method, boiled down:
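Vesicles: about 1 × 10^8 HEK293T-Nod2Myc/tet-op cells in ice-cold HBSS with EDTA-free protease inhibitors, probe-sonicated to clarity, passed through a 220 nm filter (2 h, 6000g, 4 °C). Filtrate stored at 4 °C up to 4 days. Checked by DLS, FM1-43FX lipid stain and Western blot. Fixed vesicle amount plus ligand titration, 40 min dark, RT. BSI chip at 25 °C. Referenced to NOD2-negative HEK293T vesicles; single-site Langmuir fit. Competition: 10 μM excess ligand preincubation, then titration.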

T1 sequence (Q9HC29 whole entry): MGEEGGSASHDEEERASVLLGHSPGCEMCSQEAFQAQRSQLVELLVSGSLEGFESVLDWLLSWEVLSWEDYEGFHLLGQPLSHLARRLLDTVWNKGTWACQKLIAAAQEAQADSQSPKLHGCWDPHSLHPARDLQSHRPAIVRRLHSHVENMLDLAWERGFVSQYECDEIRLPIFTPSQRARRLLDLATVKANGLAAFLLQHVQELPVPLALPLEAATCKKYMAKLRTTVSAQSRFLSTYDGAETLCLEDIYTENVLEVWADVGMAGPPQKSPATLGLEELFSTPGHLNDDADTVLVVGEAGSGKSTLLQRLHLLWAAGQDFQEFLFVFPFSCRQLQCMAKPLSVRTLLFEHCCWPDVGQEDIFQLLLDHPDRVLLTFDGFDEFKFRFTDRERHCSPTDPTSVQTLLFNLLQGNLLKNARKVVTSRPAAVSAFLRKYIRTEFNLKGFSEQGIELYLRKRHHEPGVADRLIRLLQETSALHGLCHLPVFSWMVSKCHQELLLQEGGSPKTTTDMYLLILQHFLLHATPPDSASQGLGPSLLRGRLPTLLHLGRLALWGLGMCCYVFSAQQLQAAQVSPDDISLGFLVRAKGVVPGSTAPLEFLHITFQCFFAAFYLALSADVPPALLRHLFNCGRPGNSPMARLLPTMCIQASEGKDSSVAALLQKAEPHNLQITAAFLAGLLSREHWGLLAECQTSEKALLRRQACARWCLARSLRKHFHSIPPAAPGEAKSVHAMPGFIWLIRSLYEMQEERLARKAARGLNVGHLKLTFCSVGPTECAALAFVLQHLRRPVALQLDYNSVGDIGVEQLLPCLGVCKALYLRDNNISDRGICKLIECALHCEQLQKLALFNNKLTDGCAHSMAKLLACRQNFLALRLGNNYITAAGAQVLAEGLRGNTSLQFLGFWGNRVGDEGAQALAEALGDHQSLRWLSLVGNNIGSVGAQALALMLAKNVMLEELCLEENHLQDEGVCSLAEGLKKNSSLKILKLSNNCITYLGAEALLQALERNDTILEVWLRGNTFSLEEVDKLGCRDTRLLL
NOD2 in native membrane vesicles, sequence (Q9HC29 whole entry): as above

On to `COC(=O)[C@H](C)NC(=O)[C@@H](C)O[C@H]1[C@H](O)[C@@H](CN)O[C@H](O)[C@@H]1NC(C)=O` [ligand 19], for which the Kd at purified WT NOD2 [1] lay within 16 to 30 nM. At purified WT NOD2 [2], this compound displayed a dissociation constant Kd of 8 to 20 nM. Besides, in test [3], the Kd lay within 3 to 30 nM, the relative binding strength entry is “strong” and the “binding to NOD2 in the native-membrane environment (in words)” value (“binding to NOD2” below) was “bind with high affinity; also recorded: strongly bound”.
`COC(=O)[C@@H](C)O[C@H]1[C@H](O)[C@@H](CN)O[C@H](O)[C@@H]1NC(C)=O` [ligand 20]: the Kd on purified WT NOD2 [1] lay in the range of 12 to 24 nM. In addition, on purified WT NOD2 [2], the Kd is 2 to 10 nM. Besides, in test [3], the Kd lay in the range of 50 to 200 nM, the relative binding strength entry was “weak”, the “binding to NOD2” value is listed as “bind with weak affinity; also recorded: weakly bound” and the “BSI signal on titration after preincubation with excess ligand 2” value is “no BSI signal”.
For `N[C@H](CCC(=O)N[C@H](CCC[C@H](N)C(=O)O)C(=O)O)C(=O)O` [iE-DAP, reference compound], the “binding to NOD2” value in test [3] is listed as “did not bind”.
The same measure, in the same setting: as for `CC(=O)N[C@H]1C(O)O[C@H](CO)[C@@H](O)[C@@H]1O[C@H](C)C(=O)O` (some centres unmarked) [N-acetyl-muramic acid, reference compound], the entry is “did not bind; also recorded: does not bind or activate”.
Compound `CC(=O)N[C@@H]1[C@@H](O[C@H](C)C(=O)N[C@@H](C)C(=O)N[C@@H](CCC(=O)O)C(N)=O)[C@H](O)[C@@H](CN)O[C@@H]1O` [ligand 3, 6-amino-MDP-(LL)] showed a Kd on purified WT NOD2 [1] of 10 to 18 nM. The same compound gave a Kd at purified WT NOD2 [2] of 1 to 6 nM. Besides, in test [3], the Kd fell in the range of 3 to 30 nM, the relative binding strength result was “strong” and the “binding to NOD2” value is recorded as “bind with high affinity”.
For the compound `CC(=O)N[C@@H]1[C@@H](O[C@H](C)C(=O)N[C@@H](C)C(=O)O)[C@H](O)[C@@H](CN)O[C@@H]1O` [ligand 18], the Kd on purified WT NOD2 [1] was in the range of 24 to 36 nM. Besides, the Kd at purified WT NOD2 [2] was 15 to 30 nM. In test [3], the relative binding strength result was “strong” and the “binding to NOD2” value is “indications of binding but unusual curves”.
On to `COC(=O)[C@@H](C)O[C@H]1[C@H](O)[C@@H](CO)OC(O)[C@@H]1NC(C)=O` (some centres unmarked) [ligand 23, N-acetyl muramyl methyl ester], for which, in test [3], the “binding to NOD2” value was “bound with similar high affinity”.
Take `CC(=O)N[C@@H]1[C@@H](O[C@H](C)C(=O)N[C@@H](C)C(=O)N[C@H](CCC(=O)O)C(N)=O)[C@H](O)[C@@H](CN)O[C@@H]1O` [ligand 2, 6-amino-MDP-(LD)]: at purified WT NOD2 [1], the Kd was in the range of 4 to 10 nM. At purified WT NOD2 [2], this compound yielded a Kd of 2 to 10 nM. In test [3], the Kd lay within 3 to 30 nM, the relative binding strength result is recorded as “strong”, the “binding to NOD2” value is “bind with high affinity” and the “BSI signal on titration after preincubation with excess ligand 2” value was “no BSI signal”.
